Legend:
Type in all cases: cell-based, human
NK cells = experiment: Cell viability, trypan blue exclusion
PBMCs with Granulocytes = experiment: Cell viability, trypan blue exclusion; conditions: for Percent Viable Cells: PBMCs with Granulocytes
Granulocytes [1] = experiment: Cell viability, trypan blue exclusion; conditions: for Percent Viable Cells: Granulocytes
Granulocytes [2] = experiment: IL-1β secretion assay
Summary of the method: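 NK cells, MD-PBMCs, PBMCs or granulocytes (1.5 million/mL) or PBMC+granulocytes (0.75 million/mL each), per donor, exposed 24 h, 48 h or 6 days to 0.05–5 μM test compound diluted from DMSO stock, with DMSO controls. Supernatants kept at −70 °C. IL-1β by sandwich ELISA: HRP detection antibody, acid-stopped substrate, A450 against standards. Detection limit 3 pg/mL; triplicates; ANOVA then t test versus control, p<0.05.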

MD-PBMCs = experiment: IL-1β secretion; conditions: donor F240, 24 h

CCC[CH2][Sn][CH2]CCC [DBT, Dibutyltin]
Percent Viable Cells (NK cells; 24 h, 0.05 μM DBT): 97±3%
Percent Viable Cells (NK cells; 24 h, 0.1 μM DBT): 98±2%
Percent Viable Cells (NK cells; 24 h, 0.25 μM DBT): 98±1%
Percent Viable Cells (NK cells; 24 h, 0.5 μM DBT): 95±4%
Percent Viable Cells (NK cells; 24 h, 1 μM DBT): 92±5%
Percent Viable Cells (NK cells; 24 h, 2.5 μM DBT): 88±1%
Percent Viable Cells (NK cells; 24 h, 5 μM DBT): 80±7%
average decrease in viability (NK cells; 24 h, 5 μM DBT): 13%
effect on viability compared to the control (NK cells; 24 h, 0.05–1 μM DBT): no effect
decrease in NK cell viability (NK cells; 24 h, 2.5 and 5 μM DBT): about 10%
Percent Viable Cells (NK cells; 48 h, 0.05 μM DBT): 97±0%
Percent Viable Cells (NK cells; 48 h, 0.1 μM DBT): 96±1%
Percent Viable Cells (NK cells; 48 h, 0.25 μM DBT): 93±0 %
Percent Viable Cells (NK cells; 48 h, 0.5 μM DBT): 90±1 %
Percent Viable Cells (NK cells; 48 h, 1 μM DBT): 79±12%
Percent Viable Cells (NK cells; 48 h, 2.5 μM DBT): 61±6 %
Percent Viable Cells (NK cells; 48 h, 5 μM DBT): 64±8 %
reductions in viability (NK cells; 48 h, 2.5 and 5 μM DBT): around 35%
Percent Viable Cells (NK cells; 6 day, 0.05 μM DBT): 75±8%
Percent Viable Cells (NK cells; 6 day, 0.1 μM DBT): 78±7%
Percent Viable Cells (NK cells; 6 day, 0.25 μM DBT): 74±9%
Percent Viable Cells (NK cells; 6 day, 0.5 μM DBT): 68±9%
Percent Viable Cells (NK cells; 6 day, 1 μM DBT): 69±3%
Percent Viable Cells (NK cells; 6 day, 2.5 μM DBT): 58±7%
Percent Viable Cells (NK cells; 6 day, 5 μM DBT): 49±19%
change in viability compared to the control (NK cells; 6 days, 0.05–1 μM DBT): no change
average decrease in viability (PBMCs with Granulocytes; PBMC+granulocytes, 24 h, 5 μM DBT): 16%
Percent Viable Cells (PBMCs with Granulocytes; 24 h, 0.05 μM DBT): 94±3%
Percent Viable Cells (PBMCs with Granulocytes; 24 h, 0.1 μM DBT): 93±6%
Percent Viable Cells (PBMCs with Granulocytes; 24 h, 0.25 μM DBT): 93±4%
Percent Viable Cells (PBMCs with Granulocytes; 24 h, 0.5 μM DBT): 94±5%
Percent Viable Cells (PBMCs with Granulocytes; 24 h, 1 μM DBT): 88±6%
Percent Viable Cells (PBMCs with Granulocytes; 24 h, 2.5 μM DBT): 84±8%
Percent Viable Cells (PBMCs with Granulocytes; 24 h, 5 μM DBT): 77±4 %
Percent Viable Cells (PBMCs with Granulocytes; 48 h, 0.05 μM DBT): 93±5%
Percent Viable Cells (PBMCs with Granulocytes; 48 h, 0.1 μM DBT): 94±2%
Percent Viable Cells (PBMCs with Granulocytes; 48 h, 0.25 μM DBT): 93±5%
Percent Viable Cells (PBMCs with Granulocytes; 48 h, 0.5 μM DBT): 92±2%
Percent Viable Cells (PBMCs with Granulocytes; 48 h, 1 μM DBT): 88±10%
Percent Viable Cells (PBMCs with Granulocytes; 48 h, 2.5 μM DBT): 50±29%
Percent Viable Cells (PBMCs with Granulocytes; 48 h, 5 μM DBT): 49±12 %
Percent Viable Cells (PBMCs with Granulocytes; 6 day, 0.05 μM DBT): 80±7%
Percent Viable Cells (PBMCs with Granulocytes; 6 day, 0.1 μM DBT): 72±10%
Percent Viable Cells (PBMCs with Granulocytes; 6 day, 0.25 μM DBT): 74±8%
Percent Viable Cells (PBMCs with Granulocytes; 6 day, 0.5 μM DBT): 54±10 %
Percent Viable Cells (PBMCs with Granulocytes; 6 day, 1 μM DBT): 50±12 %
Percent Viable Cells (PBMCs with Granulocytes; 6 day, 2.5 μM DBT): 32±15 %
Percent Viable Cells (PBMCs with Granulocytes; 6 day, 5 μM DBT): 37±10 %
effect on viability compared to the control (PBMCs with Granulocytes; PBMCs+granulocytes, 24 h, 0.05–2.5 μM DBT): no effect
Percent Viable Cells (Granulocytes [1]; 24 h, 0.05 μM DBT): 90±8%
Percent Viable Cells (Granulocytes [1]; 24 h, 0.1 μM DBT): 92±5%
Percent Viable Cells (Granulocytes [1]; 24 h, 0.25 μM DBT): 95±3%
Percent Viable Cells (Granulocytes [1]; 24 h, 0.5 μM DBT): 94±3%
Percent Viable Cells (Granulocytes [1]; 24 h, 1 μM DBT): 94±2%
Percent Viable Cells (Granulocytes [1]; 24 h, 2.5 μM DBT): 92±3%
Percent Viable Cells (Granulocytes [1]; 24 h, 5 μM DBT): 92±2%
Percent Viable Cells (Granulocytes [1]; 48 h, 0.05 μM DBT): 93±4%
Percent Viable Cells (Granulocytes [1]; 48 h, 0.1 μM DBT): 95±3%
Percent Viable Cells (Granulocytes [1]; 48 h, 0.25 μM DBT): 92±5%
Percent Viable Cells (Granulocytes [1]; 48 h, 0.5 μM DBT): 94±3%
Percent Viable Cells (Granulocytes [1]; 48 h, 1 μM DBT): 95±2%
Percent Viable Cells (Granulocytes [1]; 48 h, 2.5 μM DBT): 72±10 %
Percent Viable Cells (Granulocytes [1]; 48 h, 5 μM DBT): 73±17%
Percent Viable Cells (Granulocytes [1]; 6 day, 0.05 μM DBT): 51±18%
Percent Viable Cells (Granulocytes [1]; 6 day, 0.1 μM DBT): 65±22%
Percent Viable Cells (Granulocytes [1]; 6 day, 0.25 μM DBT): 55±33%
Percent Viable Cells (Granulocytes [1]; 6 day, 0.5 μM DBT): 50±5%
Percent Viable Cells (Granulocytes [1]; 6 day, 1 μM DBT): 57±9%
Percent Viable Cells (Granulocytes [1]; 6 day, 2.5 μM DBT): 34±8 %
Percent Viable Cells (Granulocytes [1]; 6 day, 5 μM DBT): 35±20%
effect on viability (Granulocytes [1]; granulocytes alone, 24 h, any of the DBT exposures): not affected
Secretion of IL-1β (Granulocytes [2]; 4 donors, 24 h, any of the conditions tested, limit of detection): ≤ 3 pg/mL
average of the maximum fold increase in IL-β secretion (Granulocytes [2]; 24 h, across donors): 3.7 fold
change in IL-1β secretion (Granulocytes [2]; 48 h, 0.25–5 μM DBT, cells from 3 of the 4 donors): increases
Interleukin 1 beta secreted (MD-PBMCs; 0.05 μM DBT + Caspase-1 inhibitor II 50 μM): 337 ± 7 pg/mL
Interleukin 1 beta secreted (MD-PBMCs; 0.05 μM DBT + U0126 50 μM): 1840 ± 95 pg/mL
fold increase in IL-1β secretion (MD-PBMCs; 0.05 μM DBT, absence of MEK inhibitor): 1.6 fold

Reference: PMC5114172 (Journal of applied toxicology : JAT, 2016)
